Assay results as given in paper PMC3159890 (Frontiers in Pharmacology, 2011).
pEC50: −log10 of the molar value.

Assays:
Assay type in all cases: cell-based
F508del-CFTR = F508del-CFTR (Homo sapiens, UniProt P13569, DEL508-508); assay: iodide efflux in CuFi-1 cells
Procedure, shortened: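 CuFi-1 cells (F508del/F508del, CF bronchial epithelium) grown on collagen type VI-coated flasks in BEGM at 37°C, 5% CO2, media renewed every 2 days, then seeded in 24-well plates. F508del-CFTR rescued by 24 h at 27°C or 24 h at 37°C with miglustat. Iodide efflux stimulated by forskolin 10 μM plus test compound 100 μM. Chloride transport inhibitors, when used, were present in loading solution and efflux buffer.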

wild-type CFTR = wild-type CFTR (Homo sapiens, UniProt P13569); assay: iodide efflux in NuLi-1 cells
Procedure, shortened: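 NuLi-1 cells (non-CF human bronchial epithelium, wild-type CFTR) cultured on collagen type VI-coated flasks in BEGM at 37°C, 5% CO2, media changed every 2 days, and seeded in 24-well plates. Iodide efflux stimulated by forskolin 10 μM plus test compound 100 μM. CFTR-inh172 10 μM was present in loading solution and efflux buffer.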

wt-CFTR [1] = target: T1, wt-CFTR (Homo sapiens, UniProt P13569); assay: whole-cell patch-clamp on wt-CFTR-CHO cells
Procedure, shortened: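 CHO cells stably expressing wt-CFTR, kept in α-MEM-GlutaMAX with 7% FBS and 100 μM methotrexate, were plated in 35-mm dishes. Whole-cell currents sampled at 3 kHz. Holding potential −40 mV, with pulses −100 to +100 mV in 20 mV steps. Capacitance obtained from a 10 mV hyperpolarization; currents normalized per pF. Stimulation with forskolin 1 μM plus test compound 10 μM. Time course: amplitude at +40 mV plotted every 10 s.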

wt-CFTR-CHO cells = assay: MTT cytotoxicity assay; settings: 100 μM, 24 h
Procedure, shortened: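 wt-CFTR-CHO cells in α-MEM-GlutaMAX with 7% FBS and 100 μM methotrexate, exposed 24 h at 37°C to 100 μM test compound; MTT done the next day. PBS wash, then MTT (0.5 mg/ml in PBS) for 4 h at 37°C. Formazan dissolved in DMSO; OD read at 570 nm against 630 nm reference. Mean of three replicates, as percentage of control.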

wt-CFTR [2] = target: T1, wt-CFTR; assay: iodide efflux in wt-CFTR-CHO cells
Procedure, shortened: (§1)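 Stably transfected CHO cells (wt-CFTR or G551D-CFTR, methotrexate-selected) seeded in 24-well plates and loaded with 125I; efflux sampled robotically. Rate k = ln(125It1/125It2)/(t1–t2); response = kpeak − kbasal (min−1). Concentration-response curves expressed as percentage of maximal activation. Chloride transport inhibitors, when used, were present in both loading and efflux buffers.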

G551D-CFTR = G551D-CFTR (Homo sapiens, UniProt P13569, G551D); assay: iodide efflux in G551D-CFTR-CHO cells
Procedure, shortened: as §1

[3] = tested on: cAMP levels in wt-CFTR-CHO cells; assay: cAMP-Screen ELISA determination of cAMP; settings: RP193 100 μM alone or with forskolin 1 μM, 10 min
Procedure, shortened: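 wt-CFTR-CHO cells incubated with agents for 10 min at 37°C. Reactions then stopped and intracellular cAMP quantified by cAMP-Screen ELISA, following the kit instructions.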

CHO-K1 = assay: whole-cell patch-clamp on CHO-K1 cells; settings: forskolin 1 μM; RP193 10 μM
Procedure, shortened: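 Whole-cell clamp, seals 5–10 GΩ. Pipette (mM): Cs-aspartate/CsCl, 1 EGTA, 10 TES, 3 MgATP, pH 7.2. Bath (mM): 145 NaCl, 4 CsCl, 1 CaCl2, 1 MgCl2, 10 glucose, 10 TES, pH 7.4. Held at −40 mV, stepped −100 to +100 mV in 20 mV increments; sampled at 3 kHz. Currents normalised to capacitance (pA/pF); time course read at +40 mV every 10 s.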

wt-CFTR [4] = target: T1, wt-CFTR; assay: single-channel cell-attached patch-clamp on wt-CFTR-CHO cells
Procedure, shortened: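 Cell-attached single-channel recordings on wt-CFTR-CHO cells at room temperature, seals 10–20 GΩ. Bath received forskolin 1 μM, then test compound 10 μM. Pipette (mM): 150 NaCl, 2 MgCl2, 10 TES, pH 7.4. Bath (mM): 145 NaCl, 4 KCl, 2 MgCl2, 10 TES, pH 7.4. Sampled at 3 kHz, filtered at 100 Hz (eight-pole Bessel). Potential = bath minus pipette.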

[5] = tested on: primary cultures of human bronchial epithelial cells (HBEC); assay: Ussing chamber short-circuit current in primary HBEC cultures; settings: amiloride 10 μM, luminal bath
Procedure, shortened: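 Primary non-CF bronchial epithelial cells (three lung-resection donors), enzymatically isolated, grown to confluence on permeable collagen supports. Mounted in Ussing chambers in KBR at 37°C, gassed 95% O2-5% CO2. After 20–30 min equilibration and 10 min basal: amiloride 10 μM apical, forskolin 1 μM both sides, test compound basolateral, with 10–15 min stabilisation between additions. ΔIsc = plateau minus pre-addition value; Rt from +2 mV pulses every 90 s.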

O=C(O)c1ccc(/C=C2\SC(=S)N(c3cccc(C(F)(F)F)c3)C2=O)cc1 [CFTR-inh172, reference compound]
inhibition of RP193-induced iodide efflux in CuFi-1 cells (F508del-CFTR; miglustat-treated cells, CFTRinh-172 10 μM, data not shown): fully inhibited
inhibition of RP193-stimulated iodide efflux in NuLi-1 cells (wild-type CFTR; CFTR-inh172 10 μM): abolished
whole-cell current amplitude at +40 mV after inhibitor (wt-CFTR [1]; CFTR-inh172 10 μM added after fsk 1 μM + RP193 10 μM): 8.2 ± 5.2 pA/pF

CCCCc1c(-c2ccc(O)cc2)[nH]c2nccnc12 [RP107, 7-n-butyl-6-(4-hydroxyphenyl)[5H]-pyrrolo[2,3-b]pyrazine]
cytotoxicity (cell viability, MTT) (wt-CFTR-CHO cells): significantly higher cytotoxicity compared to the control conditions

Br.CCCCc1c(-c2cccc(O)c2)[nH]c2nccnc12 [RP146, 7-n-Butyl-6-(3-hydroxyphenyl)-5H-pyrrolo[2,3-b]pyrazine hydrobromide]
cytotoxicity (cell viability, MTT) (wt-CFTR-CHO cells): significantly higher cytotoxicity compared to the control conditions
pEC50 (wt-CFTR [2]): 4.01

Br.CCCCc1c(-c2ccccc2O)[nH]c2nccnc12 [RP173, 7-n-Butyl-6-(2-hydroxyphenyl)-5H-pyrrolo[2,3-b]pyrazine hydrobromide]
cytotoxicity (cell viability, MTT) (wt-CFTR-CHO cells): significantly higher cytotoxicity compared to the control conditions

CCCCc1c(-c2ccc(F)cc2)[nH]c2nccnc12 [RP185, 7-n-butyl-6-(4-fluorophenyl)-5H-pyrrolo[2,3-b]pyrazine]
cytotoxicity (cell viability, MTT) (wt-CFTR-CHO cells): not cytotoxic
pEC50 (wt-CFTR [2]): 4.11

CCCCc1c(-c2ccccc2F)[nH]c2nccnc12 [RP193, 7-n-butyl-6-(2-fluorophenyl)-5H-pyrrolo[2,3-b]pyrazine]
stimulation of iodide efflux in G551D-CFTR-CHO cells (G551D-CFTR; RP193 10 μM in presence of forskolin 10 μM, n = 4): stimulated an efflux
stimulation of iodide efflux in G551D-CFTR-CHO cells (G551D-CFTR; RP193 alone, not shown): did not have any effect
stimulation of iodide efflux in CuFi-1 cells (F508del-CFTR; cells 24 h at 27°C, RP193 100 μM in presence of forskolin 10 μM): iodide efflux significantly higher than with forskolin alone
stimulation of iodide efflux in CuFi-1 cells (F508del-CFTR; cells cultivated at 37°C, RP193 100 μM + forskolin 10 μM): did not stimulate iodide efflux
stimulation of iodide efflux in CuFi-1 cells (F508del-CFTR; cells non-treated with miglustat): no effect
cytotoxicity (cell viability, MTT) (wt-CFTR-CHO cells): not cytotoxic
dependence of CFTR potentiation on intracellular cAMP levels [3]: independent of intracellular cAMP levels
stimulation of CFTR-dependent iodide efflux (wt-CFTR [2]; RP193 100 μM without forskolin, wt-CFTR-CHO cells): no stimulation of CFTR activity
effect on whole-cell current in CHO-K1 (CHO-K1): no effect
stimulation of iodide efflux in NuLi-1 cells (wild-type CFTR; RP193 100 μM in presence of forskolin 10 μM): stimulated CFTR in NuLi-1 cells
time to significant increase of the whole-cell current (wt-CFTR [1]; RP193 10 μM in presence of forskolin 1 μM): 5 to 7 min
whole-cell current amplitude at +40 mV (wt-CFTR [1]; RP193 10 μM in the presence of 1 μM fsk): 113.8 ± 15.1 pA/pF
single-channel CFTR activity, cell-attached (wt-CFTR [4]; RP193 10 μM in bath, in presence of forskolin 1 μM): progressive and sustained CFTR activity was recorded
average unitary conductance (wt-CFTR [4]; forskolin 1 μM + RP193 10 μM, n = 4): 8.1 ± 0.0 pS

N=C(N)NC(=O)c1nc(Cl)c(N)nc1N [amiloride]
change in Isc [5]: −29.5 ± 4.5 μA/cm^2

C=C[C@@]1(C)CC(=O)[C@]2(O)[C@@]3(C)[C@@H](O)CCC(C)(C)[C@@H]3[C@H](O)[C@H](OC(C)=O)[C@@]2(C)O1 [forskolin, reference compound]
stimulation of iodide efflux in G551D-CFTR-CHO cells (G551D-CFTR; forskolin 10 μM alone, compared to basal state): No significant stimulation
effect on whole-cell current in CHO-K1 (CHO-K1): no effect
whole-cell current amplitude at +40 mV (wt-CFTR [1]; forskolin 1 μM alone): 18.4 ± 6.2 pA/pF
